Test results: the array DNA melting data of Ke et al. (doi:10.1101/2024.01.08.574731)

What was measured:
[1] = folding enthalpy; higher = less favourable; fluorescence melt of hairpins on a sequencing array, two-state fit; details: sodium 0.088 M
Outline: (§1)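 On a sequenced MiSeq flow cell, library hairpins with annealed Cy3 and quencher oligos were imaged for Cy3 fluorescence in 2.5 °C steps up to 60 °C, in 50 mM Na-HEPES pH 8.0, 25 mM NaCl. Normalisation used pre-quench Cy3 and control constructs. Bootstrapped two-state fits gave melting temperature and folding enthalpy, combined by inverse variance across four replicates and with fitted temperatures raised by 9.35 °C to match UV melts.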

[2] = melting temperature; fluorescence melt of hairpins on a sequencing array, two-state fit, raised by 9.35 °C to match UV melts; details: sodium 0.088 M
Outline: as §1

Row | Sequence | folding enthalpy [1] [kcal/mol] | Tm [2] [°C]
1 | GATCCCGCGTGGGATC ((((((....)))))) | -38.4 | 59.9
2 | GCGGAGGCGAAAGCCCGC (((..(((....)))))) | -21.7 | 66.6
3 | GAGAAGGGAAACCTTCTC (((((((....))))))) | -50.6 | 55.5
4 | GTTACTCGAAAGAGAAAC (((.(((....))).))) | -28.2 | 41.9
5 | GGTATTGCGAAAGCAACC (((..(((....)))))) | -10 | 29.4
6 | GCGGTAGCGAAAGCTCGC (((..(((....)))))) | -15.5 | 52.8
7 | GGTGAACGAAAGTTAACC (((.(((....))).))) | -34.1 | 49.2
8 | GCCTTGCGAAAGCGCGGC (((..((....))..))) | -18 | 57.1
9 | CGATCGGAAACGACTTCG ((((((....)))..))) | -11.3 | 25.6
10 | GCTCAGGAAACTGAGC ((((((....)))))) | -42.4 | 64.7
11 | GACTACACGAAAGTGGTC (((..(((....)))))) | -14.2 | 40
12 | GAAATAGGAAACTGTTTC ((((.((....)).)))) | -21.3 | 36.1
13 | GCGATGGTTCGC ((((....)))) | -24.5 | 49.8
14 | GTGTTTTCGAAAGAACAC (((..(((....)))))) | -32.9 | 38.3
15 | GGGCCGGGAAACTGGCCC (((((.(....).))))) | -31.9 | 68.9
16 | GTTGCAGGAAACTGTGAC ((..(((....)))..)) | -29.9 | 37.9
17 | GATCGAGGAAACTCAATC (((.(((....))).))) | -10.2 | 25.9
18 | GCGTCCTGACGC ((((....)))) | -35.1 | 59.9
19 | GATCGTTAACACGATC ((((((....)))))) | -37.9 | 52.3

Row | Sequence | folding enthalpy [1] [kcal/mol] | Tm [2] [°C]
20 | GAGAACGAAAGTTTTCTC ((((((....)))..))) | -30.2 | 38.4
21 | GGACTAGGAAACTGGTTC (.((.((....)).)).) | -13.1 | 29.8
22 | GTCACACGAAAGTGAGAC (((.(((....))).))) | -31.9 | 55.1
23 | GGCTCTGGAAACAGGGCC (((.(((....))).))) | -27.7 | 58.1
24 | GATCCGTGGGCGGATC ((((((....)))))) | -30.1 | 66.1
25 | GATCCAACGCTGGATC ((((((....)))))) | -38.3 | 49.1
26 | GGGATGTCGAAAGACCCC (((..(((....)))))) | -18.8 | 44.9
27 | GATCTAGAGTAGATC ((((((...)))))) | -28.1 | 34.8
28 | GAGAGTGGAAACACTTTC ((.((((....)))).)) | -19.4 | 37.6
29 | GGTGGGGGAAACCCCGTC (..((((....))))..) | -12 | 38.2
30 | GATCATAGTCATGATC ((((((....)))))) | -32.9 | 47.2
31 | GAGTACCGAAAGGTCTC (((.(((....)))))) | -21.6 | 48.7
32 | GTCTTCGAAAGAACAGAC ((((((....)))..))) | -16.6 | 28.3
33 | GGTGTCCCGAAAGGGACC (((..(((....)))))) | -9.51 | 49.5
34 | GCCAACGGAAACGTCGGC (((.(((....))).))) | -42.8 | 51.1
35 | GCACTAGCGAAAGCTTGC (((..(((....)))))) | -12.6 | 38.6
36 | GATCAAATCATTGATC ((((((....)))))) | -32.8 | 41.8
37 | GTGGACCCGAAAGGGCAC (((..(((....)))))) | -16.6 | 49.3
38 | GCGAGTGGAAACATTCGC ((((.((....)).)))) | -35 | 53.2
